The record followed here is ChEMBL document CHEMBL3407395, “Synthesis, characterization, and optimization for in vivo delivery of a nonselective isopeptidase inhibitor as new antineoplastic agent” (J Med Chem, 2015).

Molecules are shown by their SMILES. The source made the active and inactive calls. The calls are words filed in the database; no cut-off is given here.

Assay [1] can be described thus: Cytotoxicity against human U87MG cells after 48 hrs by resazurin assay. The assay is classed as functional, cell-based, U-87MG ATCC. The following applies: U-87 MG. Summed up:
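U87MG glioblastoma cells treated with compounds; viability read by resazurin 48 h after treatment. IC50 from triplicate experiments, reported as mean and s.d.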
A general note: The colour change of resazurin is a common sign of viable cells or microbes.

For assay [2], the system named is T98G. Put plainly: Induction of apoptosis in human T98G cells assessed as caspase activation at 0.6 to 10 uM after 24 hrs by rhodamine-based fluorescence assay. The format is functional, cell-based. In short, it runs like this:
(§1)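 U87MG or T98G cells exposed 24 h to the listed concentrations. Caspase activity was read as relative fluorescence units from the rhodamine 110 bis-(N-Z-L-aspartyl-L-glutamyl-L-valyl-aspartic acid amide) fluorogenic substrate.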

For assay [3], the system named is T98G. Put plainly: Induction of necrosis in human T98G cells at 0.6 to 10 uM after 24 hrs by trypan blue assay. The assay is classed as functional, cell-based. In short, it runs like this: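 T98G cells exposed 24 h to the listed concentrations. Cell death was scored as percent of trypan blue-positive cells.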
Another assay deals with U-87MG ATCC. Nature of the assay: Induction of cell death in human U87MG cells at 4.2 to 18.4 uM after 24 hrs by trypan blue assay in presence of zVAD-fmk. The assay is classed as functional, cell-based.
The test system of assay [4] is U-87 MG. Put plainly: Induction of apoptosis in human U87MG cells assessed as caspase activation at 0.6 to 10 uM after 24 hrs by rhodamine-based fluorescence assay. The format is functional, cell-based. The following applies: U-87MG ATCC. In short, it runs like this:
as §1

For assay [5], the system named is U-87 MG. Nature of the assay: Induction of necrosis in human U87MG cells at 0.6 to 10 uM after 24 hrs by trypan blue assay. The format is functional, cell-based. The following applies: U-87MG ATCC. In short, it runs like this:
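U87MG cells treated 24 h at the indicated concentrations. Death scored as percent trypan blue-positive cells. Caspase activity measured in parallel with a rhodamine 110 bis-(N-Z-DEVD amide) fluorogenic substrate and read in relative fluorescence units.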

In assay [6] the test system is A549. Nature of the assay: Induction of cell death in human A549 cells assessed as accumulation of poly-ubiquitinated proteins at 0.025 to 0.5 uM after 24 hrs by immunoblot assay. The assay is classed as functional, cell-based. (In general: Immunoblotting shows a protein as a band on a membrane.)
For assay [7], the system named is A549. Nature of the assay: Induction of cell death in human A549 cells assessed as stabilization of p53 at 0.025 to 0.5 uM after 24 hrs by immunoblot assay. The assay is classed as functional, cell-based.
Assay [8] deals with A549. Nature of the assay: Induction of cell death in human A549 cells assessed as accumulation of Noxa at 0.025 to 0.1 uM after 24 hrs by immunoblot assay. The format is functional, cell-based.
For assay [9], the target named is T1, Ubl carboxyl-terminal hydrolase 18 (Homo sapiens) (UniProt Q9UMW8).
T1 sequence (whole entry): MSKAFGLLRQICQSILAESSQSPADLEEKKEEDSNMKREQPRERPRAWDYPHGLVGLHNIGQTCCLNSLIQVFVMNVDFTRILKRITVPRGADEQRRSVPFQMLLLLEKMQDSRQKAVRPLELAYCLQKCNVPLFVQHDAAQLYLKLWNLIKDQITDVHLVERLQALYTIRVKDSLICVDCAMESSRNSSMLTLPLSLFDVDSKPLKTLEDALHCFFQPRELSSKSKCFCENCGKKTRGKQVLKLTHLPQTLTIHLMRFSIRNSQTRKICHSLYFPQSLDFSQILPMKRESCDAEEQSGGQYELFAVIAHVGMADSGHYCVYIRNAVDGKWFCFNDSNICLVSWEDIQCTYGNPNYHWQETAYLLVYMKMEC
Put plainly: Inhibition of USP18 (unknown origin) expressed in human A549 cells coexpressing ISG15-GFP assessed as reduction in free GFP at 25 to 100 nM after 24 hrs by immunoblot assay.

For assay [10], the target named is Ubiquitin carboxyl-terminal hydrolase isozyme L1 (Homo sapiens) (UniProt P09936). Put plainly: Inhibition of GST-tagged recombinant full-length UCHL1 (unknown origin) expressed in bacteria using Ub-AMC as substrate preincubated for 30 mins before substrate addition measured after 60 mins by fluorescence assay. In short, it runs like this: (§2)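 Purified isopeptidase activity was measured with ubiquitin-AMC as fluorogenic substrate; IC50 was derived from inhibition.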

The target in assay [11] is T2, Ubiquitin carboxyl-terminal hydrolase 2 (Homo sapiens, UniProt O75604).
T2 sequence (O75604 whole entry): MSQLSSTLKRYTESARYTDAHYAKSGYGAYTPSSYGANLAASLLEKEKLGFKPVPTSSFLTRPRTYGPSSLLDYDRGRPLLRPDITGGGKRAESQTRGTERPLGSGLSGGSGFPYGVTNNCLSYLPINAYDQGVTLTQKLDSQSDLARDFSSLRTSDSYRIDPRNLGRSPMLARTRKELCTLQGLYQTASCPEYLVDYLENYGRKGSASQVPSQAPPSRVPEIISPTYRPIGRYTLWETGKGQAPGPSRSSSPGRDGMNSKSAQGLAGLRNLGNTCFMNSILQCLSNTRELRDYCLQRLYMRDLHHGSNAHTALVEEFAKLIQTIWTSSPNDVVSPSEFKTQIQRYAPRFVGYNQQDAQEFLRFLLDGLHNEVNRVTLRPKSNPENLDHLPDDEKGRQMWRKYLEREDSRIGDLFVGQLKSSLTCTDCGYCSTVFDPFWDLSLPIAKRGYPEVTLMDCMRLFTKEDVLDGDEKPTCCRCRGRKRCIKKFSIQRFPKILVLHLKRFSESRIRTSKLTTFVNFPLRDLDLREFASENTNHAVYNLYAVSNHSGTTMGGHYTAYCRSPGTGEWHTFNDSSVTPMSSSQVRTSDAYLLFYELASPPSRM
Put plainly: Inhibition of USP2 catalytic domain (unknown origin) expressed in bacteria using Ub-AMC as substrate preincubated for 30 mins before substrate addition measured after 60 mins by fluorescence assay. In short, it runs like this:
as §2

The test system of assay [12] is A549. Nature of the assay: Induction of cell death in human A549 cells assessed as accumulation of poly-ubiquitinated proteins at 1 to 5 uM after 24 hrs by immunoblot assay. The assay is classed as functional, cell-based.
Assay [13] addresses T1, Ubl carboxyl-terminal hydrolase 18 (Homo sapiens). Put plainly: Inhibition of USP18 (unknown origin) expressed in human A549 cells coexpressing ISG15-GFP assessed as reduction in free GFP at 1 to 5 uM after 24 hrs by immunoblot assay. The assay is classed as cell-based.
Assay [14] concerns the target T3, Ubl carboxyl-terminal hydrolase 18 (Homo sapiens, UniProt Q9UMW8).
T3 sequence (Q9UMW8 whole entry): T1 sequence (whole entry)
Nature of the assay: Inhibition of recombinant human USP18 (16 to 372 aa) expressed in Sf9 cells using ISG15-AMC as substrate preincubated for 30 mins before substrate addition measured after 60 mins by fluorescence assay.

The test system of assay [15] is A549. Nature of the assay: Induction of cell death in human A549 cells assessed as stabilization of p53 at 1 to 5 uM after 24 hrs by immunoblot assay. The assay is classed as functional, cell-based.
The target of assay [16] is T4, Ubiquitin carboxyl-terminal hydrolase isozyme L5 (Homo sapiens, UniProt Q9Y5K5).
T4 sequence (Q9Y5K5 whole entry): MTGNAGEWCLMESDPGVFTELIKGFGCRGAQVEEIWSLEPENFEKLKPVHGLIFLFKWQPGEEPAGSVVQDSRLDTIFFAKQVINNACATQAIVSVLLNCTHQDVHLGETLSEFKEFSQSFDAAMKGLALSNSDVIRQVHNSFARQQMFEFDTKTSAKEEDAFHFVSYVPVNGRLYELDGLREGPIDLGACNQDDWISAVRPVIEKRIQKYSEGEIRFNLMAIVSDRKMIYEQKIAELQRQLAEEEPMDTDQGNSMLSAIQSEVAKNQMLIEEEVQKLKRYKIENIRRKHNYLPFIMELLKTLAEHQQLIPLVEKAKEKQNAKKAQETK
Nature of the assay: Inhibition of GST-tagged UCHL5 (unknown origin) using Ub-AMC as substrate preincubated for 30 mins before substrate addition measured after 60 mins by fluorescence assay. Summed up: as §2

Ubiquitin carboxyl-terminal hydrolase isozyme L1 (Homo sapiens), sequence (P09936 whole entry, looked up): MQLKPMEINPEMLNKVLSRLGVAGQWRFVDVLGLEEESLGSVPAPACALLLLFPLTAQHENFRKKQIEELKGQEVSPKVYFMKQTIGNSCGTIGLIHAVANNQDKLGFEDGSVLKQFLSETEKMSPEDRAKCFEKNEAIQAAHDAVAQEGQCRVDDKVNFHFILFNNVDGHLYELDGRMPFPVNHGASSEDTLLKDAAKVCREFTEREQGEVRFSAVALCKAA

One may read the IC50 as the concentration that gives 50% inhibition. For `N#Cc1ccc(/C=C2\CS(=O)(=O)C/C(=C\c3ccc(C#N)cc3)C2=O)cc1`, in assay [1], it took 1.35 µM to reach half-maximal inhibition (IC50).

With `O=C1/C(=C/c2ccc(Oc3ccccc3)cc2)CS(=O)(=O)C/C1=C\c1ccc(Oc2ccccc2)cc1`, inhibition in assay [1] was half-maximal at 2.94 µM (IC50).

On to `O=C1/C(=C/c2ccc(O)cc2)CS(=O)(=O)C/C1=C\c1ccc([N+](=O)[O-])cc1`, for which, in assay [1], 2.17 µM corresponded to half-maximal inhibition (IC50).

Compound `O=C1/C(=C/c2ccccc2)CS(=O)(=O)C/C1=C\c1ccccc1` gave an IC50 in [1] of 5.11 µM.

Take `O=C1/C(=C/c2ccc([N+](=O)[O-])cc2)CSC/C1=C\c1ccc([N+](=O)[O-])cc1`: the IC50 in [1] was found to be 11.6 µM.

Take `Cc1ccc(/C=C2\CS(=O)(=O)C/C(=C\c3ccc(C)cc3)C2=O)cc1`: the result with T98G [2], with T98G [3], in the assay with U-87MG ATCC, in the assay on U-87 MG [4] and in the assay on U-87 MG [5] was Active. It took 4.74 µM to reach half-maximal inhibition in assay [1] (IC50).

As to `O=C1/C(=C/c2ccc([N+](=O)[O-])cc2)C[S+]([O-])C/C1=C\c1ccc([N+](=O)[O-])cc1` (stereo not drawn), in assay [1], the IC50 stood at 1.79 µM. The outcome in the assay on U-87 MG [5] was Active.

Take `CC(C)C[C@H](NC(=O)[C@H](Cc1ccccc1)NC(=O)c1cnccn1)B(O)O`: the result in the assay with A549 [6], with A549 [7] and with A549 [8] was Active. In addition, the inhibition entry in assay [9] was “inactive”.

On to `O=C1/C(=C/c2ccc([N+](=O)[O-])cc2)CC2(C/C1=C\c1ccc([N+](=O)[O-])cc1)OCCO2`, for which half-maximal inhibition in assay [1] (IC50) required 15.3 µM.

`COc1ccc(/C=C2\CS(=O)(=O)C/C(=C\c3ccc([N+](=O)[O-])cc3)C2=O)cc1` returned an IC50 in [1] of 2.09 µM.

As to `O=C1/C(=C/c2ccc([N+](=O)[O-])cc2)CNC/C1=C\c1ccc([N+](=O)[O-])cc1`, the IC50 in [1] worked out at 7.15 µM.

Compound `CCOC(=O)C1C/C(=C\c2ccc([N+](=O)[O-])cc2)C(=O)/C(=C/c2ccc([N+](=O)[O-])cc2)C1` (stereo not drawn) yielded an IC50 in assay [1] of 2.47 µM.

Turning to `O=C1/C(=C/c2ccc([N+](=O)[O-])cc2)CCC/C1=C\c1ccc([N+](=O)[O-])cc1`, in [1], the IC50 amounted to 27.5 µM.

For the compound `O=C1/C(=C/c2cccc([N+](=O)[O-])c2)CS(=O)(=O)C/C1=C\c1cccc([N+](=O)[O-])c1`, the IC50 in assay [1] is 0.76 µM.

In [1], `COc1ccc(/C=C2\CS(=O)(=O)C/C(=C\c3ccc(OC)c([N+](=O)[O-])c3)C2=O)cc1[N+](=O)[O-]` displayed an IC50 of 1.14 µM.

`Cc1ccc(/C=C2\CS(=O)(=O)C/C(=C\c3ccc([N+](=O)[O-])cc3)C2=O)cc1`: it took 1.39 µM to reach half-maximal inhibition in assay [1] (IC50).

`O=C1/C(=C/c2ccc(F)cc2)CS(=O)(=O)C/C1=C\c1ccc(F)cc1` yielded an IC50 in assay [1] of 2.21 µM.

Consider `O=C1/C(=C/c2ccc(O)cc2)CS(=O)(=O)C/C1=C\c1ccc(O)cc1`, for which half-maximal inhibition in assay [1] (IC50) required 6.73 µM.

For the compound `COc1ccc(/C=C2\CS(=O)(=O)C/C(=C\c3ccc(OC)cc3)C2=O)cc1`, it took 3.57 µM to reach half-maximal inhibition in assay [1] (IC50).

Consider `O=C1/C(=C/c2ccc([N+](=O)[O-])cc2)CS(=O)(=O)C/C1=C\c1ccc([N+](=O)[O-])cc1`, for which the inhibition entry in assay [10] was “inactive”. In addition, the IC50 in assay [11] stood at 32.6 µM; in [1], 0.77 µM; in [14], 33.2 µM; in assay [16], 13.6 µM. The outcome in the assay on A549 [12], with A549 [15] and in the assay with U-87 MG [5] was Active. The inhibition entry in [13] was “Active”.

Compound `O=C1/C(=C/c2ccc([N+](=O)[O-])cc2)COC/C1=C\c1ccc([N+](=O)[O-])cc1` displayed an IC50 in assay [1] of 50.1 µM.
